The text below walks through data of PubChem BioAssay.

A short description of assay [1]: RPL19A-GFP modulators, yeast TOR pathway, confirmation, cell-based, S. cerevisiae, flow cytometry, cherry picks, mother/daughter gates (AID 2270;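 active means GFP response below 50% of the DMSO control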). The note with it: S. cerevisiae RPL19A-GFP strain, 3 h, at 10 µM, stronger effect = lower value, 100 = same GFP as DMSO wells.
Assay [2] is described as follows: LAP4-GFP expression modulators in yeast, confirmation, cell-based, cherry picks, flow cytometry, mother/daughter gates (AID 2271;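 active means GFP response above 150% of the DMSO control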;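 further: ratio of sample to DMSO plate mean so 100% equals DMSO level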). As to conditions: S. cerevisiae LAP4-GFP strain, 3 h, at 10 µM, stronger effect = higher value, 100 means same as DMSO control. Put shortly:
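System – GFP-fusion yeast strain · Amount – 0.2 OD600 cells · Buffer or medium – SC growth medium · Dosing – single test-compound dose, 10 µM final · Schedule – 3 h treatment at 30 °C with rotation · Detection – GFP by flow cytometry · Read-out – per-gate (all, mother, daughter) GFP response vs DMSO · Benchmarks – positive rapamycin (400 ng/mL), negative DMSO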

A short description of assay [3]: modulators of MEP2-GFP levels in yeast, confirmation, S. cerevisiae, flow cytometry GFP, cherry picks (AID 2272;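 active means GFP response above 150% of the DMSO control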;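 further: ratio of well signal to plate DMSO mean so 100% equals DMSO level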). As to conditions: S. cerevisiae MEP2-GFP strain, 3 h, at 10 µM, stronger effect = higher value.
A short description of assay [4]: AGP1-GFP expression modulators, hit retest, confirmation, cell-based, flow cytometry, S. cerevisiae, cherry picks (AID 2273).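 Further: median GFP channel fluorescence over the whole cell population gate.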 The note with it: S. cerevisiae AGP1-GFP strain, 3 h, at 10 µM.
The nature of assay [5]: modulators of CIT2-GFP expression in yeast, confirmation, S. cerevisiae, GFP fusion, cherry picks, mother/daughter gates (AID 2274). As to conditions: S. cerevisiae CIT2-GFP strain, flow cytometry, 3 h, at 10 µM, stronger effect = higher value.
[6] abbreviates: measured here: daughter cell gate.
Setting [7] is: measured here: mother cell gate.
Where [8] appears, read: measured here: daughter cell gate response.
Where [9] appears, read: measured here: mother cell gate response.

Each structure is given as a SMILES string. Active and inactive are the calls of the source.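 How the source made its calls, unless noted: active means GFP response above 150% of the DMSO level; inconclusive means fewer than 70 events counted for a yeast strain; inactive means the rest.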

For the compound `Cc1ccc(S(=O)(=O)c2ccc([N+](=O)[O-])cn2)cc1`, the GFP response vs DMSO in assay [1] is 93.2% (inactive); in assay [1] (setting [6]), 99.5%; in assay [1] (setting [7]), 84.5%; in assay [3], 139% (inactive). Further, the GFP response relative to DMSO was 185% (active) in assay [2], 156% in assay [2] (setting [8]) and 177% in assay [2] (setting [9]). Also, the GFP response, % of DMSO in assay [4] was 115% (inactive); in assay [5], 103% (inactive); in assay [5] (setting [6]) it was 114%; in assay [5] (setting [7]) it was 93.4%.

As to `CCOc1ccccc1NC(=O)c1nc(S(=O)(=O)Cc2ccccc2)ncc1Cl`, the GFP response vs DMSO in assay [1] was 97.8% (inactive); in assay [1] (setting [6]), 99.8%; in assay [1] (setting [7]) it was 97.1%; in assay [3] it was 103% (inactive). The GFP response relative to DMSO in assay [2] is 94.1% (inactive); in assay [2] (setting [8]), 96%; in assay [2] (setting [9]), 95.4%. Also, the GFP response, % of DMSO was 106% (inactive) in assay [4], 98.6% (inactive) in assay [5], 101% in assay [5] (setting [6]) and 97.1% in assay [5] (setting [7]).

For `O=C(Nc1ccccc1O)c1ccccc1O`, the GFP response vs DMSO is 95.8% (inactive) in assay [1], 96.4% in assay [1] (setting [6]), 94.2% in assay [1] (setting [7]) and 106% (inactive) in assay [3]. Moreover, the GFP response relative to DMSO in assay [2] is 96.5% (inactive); in assay [2] (setting [8]), 96%; in assay [2] (setting [9]), 95.4%. Moreover, the GFP response, % of DMSO is 103% (inactive) in assay [4], 101% (inactive) in assay [5], 103% in assay [5] (setting [6]) and 100% in assay [5] (setting [7]).

Regarding `CCOc1ccccc1NC1=C(Cl)C(=O)N(Cc2ccccc2)C1=O`, the GFP response vs DMSO in assay [1] was 103% (inactive); in assay [1] (setting [6]) it was 102%; in assay [1] (setting [7]), 104%; in assay [3] it was 104% (inactive). The GFP response relative to DMSO in assay [2] is 96.2% (inactive); in assay [2] (setting [8]), 97.2%; in assay [2] (setting [9]) it was 97.2%. For the same compound, the GFP response, % of DMSO is 98.5% (inactive) in assay [4], 99.1% (inactive) in assay [5], 99.7% in assay [5] (setting [6]) and 98.7% in assay [5] (setting [7]).

`O=[N+]([O-])c1cc(CN2CCN(c3ccccc3)CC2)c(O)c2ncccc12`: the GFP response vs DMSO was 76.4% (inactive) in assay [1], 108% in assay [1] (setting [6]), 59.5% in assay [1] (setting [7]) and 114% (inactive) in assay [3]. Also, the GFP response relative to DMSO in assay [2] was 161% (active); in assay [2] (setting [8]), 138%; in assay [2] (setting [9]) it was 165%. Further, the GFP response, % of DMSO was 78.8% (inactive) in assay [4], 97.3% (inactive) in assay [5], 106% in assay [5] (setting [6]) and 88.2% in assay [5] (setting [7]).

For `CCc1ccc2c(c1)C1(NN=C(c3ccccc3)S1)C(=O)N2` (centres undefined), the GFP response vs DMSO in assay [1] is 101% (inactive); in assay [1] (setting [6]) it was 99.1%; in assay [1] (setting [7]), 97.7%; in assay [3], 114% (inactive). Besides, the GFP response relative to DMSO in assay [2] is 133% (inactive); in assay [2] (setting [8]) it was 125%; in assay [2] (setting [9]), 140%. Moreover, the GFP response, % of DMSO was 102% (inactive) in assay [4], 94.4% (inactive) in assay [5], 99.2% in assay [5] (setting [6]) and 89.5% in assay [5] (setting [7]).

As to `Cc1cc(C)nc(S/C=C/C(=O)c2ccccc2F)n1`, the GFP response vs DMSO in assay [1] is 103% (inactive); in assay [1] (setting [6]), 102%; in assay [1] (setting [7]) it was 102%; in assay [3], 107% (inactive). Also, the GFP response relative to DMSO in assay [2] was 120% (inactive); in assay [2] (setting [8]), 119%; in assay [2] (setting [9]), 123%. For the same compound, the GFP response, % of DMSO was 94.3% (inactive) in assay [4], 95.2% (inactive) in assay [5], 98.1% in assay [5] (setting [6]) and 92.3% in assay [5] (setting [7]).

As to `Cc1ccc(-c2nc3ccccn3c2NC(=O)c2ccco2)cc1`, the GFP response vs DMSO in assay [1] is 94.9% (inactive); in assay [1] (setting [6]), 96.4%; in assay [1] (setting [7]), 95%; in assay [3], 101% (inactive). The figures for the GFP response relative to DMSO in assay [2], in assay [2] (setting [8]) and in assay [2] (setting [9]) were 98.9% (inactive), 97.5% and 98.4%, respectively. The GFP response, % of DMSO in assay [4] was 98.4% (inactive); in assay [5], 104% (inactive); in assay [5] (setting [6]), 103%; in assay [5] (setting [7]), 104%.

Take `O=C(Nc1c2c(nn1-c1ccccc1)CS(=O)C2)c1ccco1` (centres undefined): the GFP response vs DMSO in assay [1] was 96.5% (inactive); in assay [1] (setting [6]), 97.3%; in assay [1] (setting [7]), 95%; in assay [3] it was 99.3% (inactive). The values for the GFP response relative to DMSO in assay [2], in assay [2] (setting [8]) and in assay [2] (setting [9]) were 92.9% (inactive), 96% and 95.4%, respectively. For the same compound, the GFP response, % of DMSO in assay [4] was 100% (inactive); in assay [5], 97.2% (inactive); in assay [5] (setting [6]) it was 99.3%; in assay [5] (setting [7]), 96%.

In the case of `O=[N+]([O-])c1cc(C(F)(F)F)ccc1Sc1ccc2ccccc2n1`, the GFP response vs DMSO was 95.8% (inactive) in assay [1], 97% in assay [1] (setting [6]), 96.4% in assay [1] (setting [7]) and 102% (inactive) in assay [3]. The GFP response relative to DMSO in assay [2] was 115% (inactive); in assay [2] (setting [8]), 109%; in assay [2] (setting [9]), 115%. Moreover, the GFP response, % of DMSO in assay [4] is 97.5% (inactive); in assay [5], 95% (inactive); in assay [5] (setting [6]), 98.3%; in assay [5] (setting [7]), 93.3%.

Turning to `OC1(c2ccc(F)cc2)CSC(=Nc2cccnc2)N1Cc1ccco1` (centres undefined), the GFP response vs DMSO was 98% (inactive) in assay [1], 99.6% in assay [1] (setting [6]), 98.7% in assay [1] (setting [7]) and 110% (inactive) in assay [3]. The GFP response relative to DMSO in assay [2] was 102% (inactive); in assay [2] (setting [8]) it was 99.7%; in assay [2] (setting [9]) it was 104%. In addition, the GFP response, % of DMSO was 104% (inactive) in assay [4], 108% (inactive) in assay [5], 106% in assay [5] (setting [6]) and 108% in assay [5] (setting [7]).

For `CC(=O)Nc1ccc(S(=O)(=O)NC(CC(=O)NCCC2=CCCCC2)C(C)C)cc1` (centres undefined), the GFP response vs DMSO in assay [1] is 99.8% (inactive); in assay [1] (setting [6]) it was 99.4%; in assay [1] (setting [7]), 101%; in assay [3], 102% (inactive). In addition, the GFP response relative to DMSO was 99.2% (inactive) in assay [2], 99.2% in assay [2] (setting [8]) and 96.1% in assay [2] (setting [9]). Also, the GFP response, % of DMSO in assay [4] is 101% (inactive); in assay [5] it was 101% (inactive); in assay [5] (setting [6]) it was 101%; in assay [5] (setting [7]) it was 101%.

Regarding `CC(=O)Oc1ccc(/C=c2\sc3ncnn3c2=O)cc1`, the GFP response vs DMSO in assay [1] was 100% (inactive); in assay [1] (setting [6]), 102%; in assay [1] (setting [7]), 97.8%; in assay [3] it was 101% (inactive). Besides, the results for the GFP response relative to DMSO in assay [2], in assay [2] (setting [8]) and in assay [2] (setting [9]) were 123% (inactive), 122% and 125%, respectively. The GFP response, % of DMSO is 98.8% (inactive) in assay [4], 100% (inactive) in assay [5], 103% in assay [5] (setting [6]) and 96% in assay [5] (setting [7]).

Consider `CCc1nnc(NC(=O)c2ccc(S(=O)(=O)N(C)Cc3ccccc3)cc2)o1`, for which the GFP response vs DMSO in assay [1] is 99% (inactive); in assay [1] (setting [6]), 99.5%; in assay [1] (setting [7]), 98.5%; in assay [3], 104% (inactive). In addition, the GFP response relative to DMSO was 103% (inactive) in assay [2], 106% in assay [2] (setting [8]) and 103% in assay [2] (setting [9]). The GFP response, % of DMSO in assay [4] is 103% (inactive); in assay [5], 103% (inactive); in assay [5] (setting [6]), 99.7%; in assay [5] (setting [7]) it was 105%.
